Data: PubChem BioAssay AID651651 (Broad Institute, 2012)
Calls of active or inactive are those of the source.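 Rule for the calls: active = signal-lowering compounds whose fitted half-effect concentration is no more than twice the top tested dose; inconclusive = flat curve with 30 to 70% inhibition, or poor fit; inactive = the rest.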

Test: quencher artefacts in RAD54 branch migration readout – biochemical, Cy5 label, cherry-picked samples, artefact control for RAD54 inhibitor project, dose response (AID 651651)
Settings: Cy5 DNA fluorescence quench counter-screen; series mostly up to 50 µM
Procedure, shortened: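 Test system: human RAD54 enzyme; Amount: 30 nM RAD54 in the enzyme mix; Medium: 25 mM Tris pH 7.5, 3 mM MgCl2, 2 mM ATP; Measured by: Cy5 fluorescence; Times: 60 min reaction at room temperature after substrate addition; Doses: pinned compound dose series, 10 mM stock solutions.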
In the case of Cc1noc(C)c1NC(=O)Nc1ccc2c(c1)C(=O)N([C@H](C)CO)C[C@H](C)[C@H](CN(C)S(C)(=O)=O)OCCCC[C@H](C)O2, the outcome is reported as “inactive”. In the case of COc1ccc(CN(C)C[C@@H]2Oc3ccc(NC(=O)NC(C)C)cc3C(=O)N([C@@H](C)CO)C[C@H]2C)cc1, the outcome is reported as “inactive”. In the case of COc1cccc(S(=O)(=O)N2CCCCN3[C@@H](CO)[C@H](c4ccc(C#CCC(C)C)cc4)[C@@H]3C2)c1, the outcome is reported as “inactive”. For C[C@H]1CN([C@@H](C)CO)C(=O)Cc2cc(NC(=O)Nc3cccc4ccccc34)ccc2O[C@H]1CN(C)S(=O)(=O)c1ccc(F)cc1, the outcome was “inactive”. For COc1ccc(CN(C)C[C@@H]2Oc3ccc(NC(=O)Nc4ccc5c(c4)OCO5)cc3C(=O)N([C@H](C)CO)C[C@H]2C)cc1, the outcome was “inactive”. With COc1ccc(CN(C)C[C@@H]2Oc3ccc(NC(=O)Nc4ccc(F)cc4)cc3C(=O)N([C@@H](C)CO)C[C@H]2C)cc1 the outcome was “inactive”. In the case of CN(C)c1ccc2c(c1)[C@@H]1C[C@@H](CC(=O)NCCN3CCCCC3)O[C@H](CO)[C@@H]1O2, the outcome is reported as “inactive”. In the case of COc1ccc(-c2ccc3c(c2)[C@H]2[C@H](CCN2C(=O)Cc2cccnc2)[C@H](CO)N3C)cc1, the outcome is reported as “inactive”. For O=C(C[C@@H]1C[C@H]2c3cc(NC(=O)CC4CC4)ccc3O[C@H]2[C@@H](CO)O1)NCc1ccc(Cl)cc1, the outcome was “inactive”. In the case of COc1ccc(-c2ccc3c(c2)O[C@H](CN(C)C(C)=O)[C@H](C)CN([C@@H](C)CO)S3(=O)=O)cc1, the outcome is reported as “inactive”. For C[C@H]1CN([C@@H](C)CO)C(=O)Cc2cc(NC(=O)Nc3cccc4ccccc34)ccc2O[C@H]1CN(C)S(=O)(=O)c1ccc(Cl)cc1, the outcome was “inactive”. For COc1ccc(S(=O)(=O)Nc2ccc3c(c2)[C@@H]2C[C@H](CC(=O)NCC4CC4)O[C@H](CO)[C@@H]2O3)cc1, the outcome was “inactive”. In the case of COc1ccc(CN(C)C[C@@H]2Oc3ccc(NC(=O)NC(C)C)cc3C(=O)N([C@H](C)CO)C[C@H]2C)cc1, the outcome is reported as “inactive”. In the case of C/C=C/c1ccc([C@@H]2[C@@H](CO)N3CCCCN(C(=O)Nc4ccc(F)cc4)C[C@H]23)cc1, the outcome is reported as “inactive”. For C[C@@H]1CN([C@@H](C)CO)C(=O)c2cc(NS(=O)(=O)c3cccs3)ccc2O[C@@H]1CN(C)C(=O)Nc1cccc2ccccc12, the outcome was “inactive”. In the case of COc1ccccc1CNC(=O)C[C@@H]1C[C@@H]2c3cc(NC(=O)CN(C)C)ccc3O[C@@H]2[C@@H](CO)O1, the outcome is reported as “inactive”. In the case of Cc1ccc(S(=O)(=O)N(C)C[C@@H]2Oc3ccc(NC(=O)NC4CCCCC4)cc3CC(=O)N([C@H](C)CO)C[C@@H]2C)cc1, the outcome is reported as “inactive”. For C[C@H]1CCCCO[C@@H](CN(C)C(=O)Nc2ccc3c(c2)OCO3)[C@@H](C)CN([C@@H](C)CO)C(=O)c2cc(NC(=O)Nc3ccc(C(F)(F)F)cc3)ccc2O1, the outcome was “inactive”. For CN(C)c1ccc2c(c1)[C@H]1C[C@H](CC(=O)NCCN3CCCCC3)O[C@@H](CO)[C@H]1O2, the outcome was “inactive”. In the case of CC(C)NC(=O)Nc1ccc2c(c1)C(=O)N([C@H](C)CO)C[C@@H](C)[C@H](CN(C)S(=O)(=O)c1ccc(Cl)cc1)O2, the outcome is reported as “inactive”.
